# Assays:
# [1] = Inhibition of alpha-glucosidase (unknown origin) at 500 uM relative to control; conditions: Homo sapiens
# Summary of the method: (§1)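 Single-point screen at 500 μM inhibitor, with acarbose as positive control. Derivatives exceeding 50% inhibition were taken on to a dose-response series at several concentrations to derive IC50. Values are mean ± SD, n = 3.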
# [2] = Inhibition of alpha-glucosidase (unknown origin); design: species or system Homo sapiens; summary of the method: as §1
# [3] = Potency index, ratio of chepraecoxinA IC50 to test compound IC50 for inhibition of alpha-glucosidase (unknown origin); conditions: Homo sapiens
# [4] = Non-competitve inhibition of alpha-glucosidase (unknown origin) by Dixon-plot analysis; design: species or system Homo sapiens
# Summary of the method: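 Kinetic study run at varied substrate concentrations. Inhibition type was assigned from a Lineweaver-Burk plot (Vm and Km compared), and the inhibition constant Ki was read from a Dixon plot.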
inhibition [1] [%],IC50 [2] [µM],Ratio IC50 [3],Ki [4] [µM],Structure (SMILES)
7.5,–,–,–,CC(=O)O[C@H]1CC[C@@](C)(C(=O)O)[C@H]2CC[C@@]34C[C@H](CC[C@H]3[C@]12C)[C@@](O)(CO)C4
98,48.4,–,–,CCCC(=O)O[C@H]1CC[C@@](C)(C(=O)O)[C@H]2CC[C@@]34C[C@H](CC[C@H]3[C@]12C)[C@@H](C)C4
95,274,–,–,C=C1C[C@@]23CC[C@H]4[C@@](C)([C@@H](OC(C)=O)CC[C@@]4(C)C(=O)O)[C@@H]2CC[C@H]1C3
91.8,16.9,17,–,CCCCC/C=C/C(=O)O[C@H]1CC[C@@](C)(C(=O)O)[C@H]2CC[C@@]34C[C@H](CC[C@H]3[C@]12C)[C@@H](C)C4
19.4,–,–,–,C=C1C[C@@]23CC[C@H]4[C@@](C)(C(=O)CC[C@@]4(C)C(=O)O)[C@@H]2CC[C@H]1C3
94.2,32,–,–,CCCCCCCCCCCCCCCCCC(=O)O[C@H]1CC[C@@](C)(C(=O)O)[C@H]2CC[C@@]34C[C@H](CC[C@H]3[C@]12C)[C@@H](C)C4
9.6,–,–,–,CC(=O)O[C@H]1CC[C@@](C)(C(=O)O)[C@H]2CC[C@@]34C[C@H](CC[C@H]3[C@]12C)[C@@]1(CO1)C4
11.4,–,–,–,COC(=O)[C@]1(C)CC[C@H](OC(C)=O)[C@@]2(C)[C@@H]3CC[C@H]4C[C@@]3(CC[C@@H]21)C[C@@H]4C
77.2,330,–,–,C=C1C[C@@]23CC[C@H]4[C@@](C)(/C(=N/O)CC[C@@]4(C)C(=O)O)[C@@H]2CC[C@H]1C3
–,17.1,17,–,C[C@H]1C[C@@]23CC[C@H]4[C@@](C)([C@@H](OC(=O)/C=C/c5ccccc5)CC[C@@]4(C)C(=O)O)[C@@H]2CC[C@H]1C3
95.5,22.8,–,–,CCCCCCCC(=O)O[C@H]1CC[C@@](C)(C(=O)O)[C@H]2CC[C@@]34C[C@H](CC[C@H]3[C@]12C)[C@@H](C)C4
–,16.1,17,19.4,C[C@H]1C[C@@]23CC[C@H]4[C@@](C)([C@@H](OC(=O)C5CCCCC5)CC[C@@]4(C)C(=O)O)[C@@H]2CC[C@H]1C3
13.2,–,–,–,C[C@H]1C[C@@]23CC[C@H]4[C@@](C)(C(=O)CC[C@@]4(C)C(=O)O)[C@@H]2CC[C@H]1C3
78.8,262,–,–,CC(=O)O[C@H]1CC[C@@](C)(C(=O)O)[C@H]2CC[C@]34CC(=O)[C@@H](CC[C@H]3[C@]12C)C4
98.4,146,2,–,CC(=O)O[C@H]1CC[C@@](C)(C(=O)O)[C@H]2CC[C@@]34C[C@H](CC[C@H]3[C@]12C)[C@@H](C)C4
93,71.4,–,–,C[C@H]1C[C@@]23CC[C@H]4[C@@](C)([C@@H](OC(=O)c5cccnc5)CC[C@@]4(C)C(=O)O)[C@@H]2CC[C@H]1C3
17.8,–,–,–,C[C@H]1C[C@@]23CC[C@H]4[C@@](C)([C@@H](OC(=O)CCC(=O)O)CC[C@@]4(C)C(=O)O)[C@@H]2CC[C@H]1C3
79.8,130,–,–,C[C@H]1O[C@H](O[C@H]2[C@H](O)[C@@H](O)[C@@H](O[C@H]3[C@H](O)[C@@H](O)C(O)O[C@@H]3CO)O[C@@H]2CO)[C@H](O)[C@@H](O)[C@@H]1N[C@H]1C=C(CO)[C@@H](O)[C@H](O)[C@H]1O (stereo not given in full) [ACARBOSE]
22.1,–,–,–,C=C1[C@H]2CC[C@@H]3[C@@](CC[C@H]4[C@@]3(C)[C@@H](OC(C)=O)CC[C@@]4(C)C(=O)O)(C2)[C@H]1O
17.3,–,–,–,C[C@H]1C[C@@]23CC[C@H]4[C@](C)([C@@H]2CC[C@H]1C3)[C@@H](O)CC[C@@]4(C)C(=O)O
45.4,–,–,–,C=C1C[C@@]23CC[C@H]4[C@@](C)([C@@H](OC(C)=O)CC[C@@]4(C)C(=O)OC)[C@@H]2CC[C@H]1C3
18.6,–,–,–,C=C1C(=O)[C@@]23CC[C@H]4[C@@](C)([C@@H](OC(C)=O)CC[C@@]4(C)C(=O)O)[C@@H]2CC[C@H]1C3
–,45.4,–,–,C[C@H]1C[C@@]23CC[C@H]4[C@@](C)([C@@H](OC(=O)c5ccccc5)CC[C@@]4(C)C(=O)O)[C@@H]2CC[C@H]1C3
52,538,–,–,C=C1C[C@@]23CC[C@H]4[C@](C)([C@@H]2CC[C@H]1C3)[C@@H](O)CC[C@@]4(C)C(=O)O

# — ChEMBL document CHEMBL4627290, “Synthesis and biological evaluation of chepraecoxin A derivatives as α-glucosidase inhibitors” (Bioorg Med Chem Lett, 2020)
